From ChEMBL document CHEMBL1122310, “Synthesis of exo-3-phenylbicyclo[3.2.1]oct-3-en-2-amine and related compounds as potential analgesics” (1983)
Several values for one entry are separate records, joined by “and”; a condition that tells them apart may be missing. Equal entries are not always repeated.

Legend:
Assay type in all cases: functional
Mus musculus = species: Mus musculus; assay: Antinociceptive activity by measuring inhibition of acetylcholine writhing in mouse
Procedure, shortened: (§1)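 ED50 determination: six animals per dose group, each dose tested on two or three separate occasions. Pooled data (total dose groups of 12 or 18 animals) analysed by regression to give ED50. Inflamed-paw pressure test in rats; acetylcholine-induced writhing in mice. Doses for the rat paw test given po.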

Rattus norvegicus [1] = species: Rattus norvegicus; assay: Antinociceptive activity by measuring in flamed paw pressure threshold in rat; procedure, shortened: as §1
Rattus norvegicus [2] = assay: Behavioral stimulant activity in rat by sc administration; Marked CNS stimulation
Rattus norvegicus [3] = assay: Behavioral stimulant activity in rat by sc administration; Slight to moderate CNS stimulation
Rattus norvegicus [4] = assay: Behavioral stimulant activity in rat by sc administration; Marked CNS activity
Rattus norvegicus [5] = assay: Behavioral stimulant activity in rat by peroral administration; Inactive
Rattus norvegicus [6] = assay: Behavioral stimulant activity in rat by sc administration; Moderate CNS stimulation

Structure (SMILES) | ED50 (Mus musculus) [mg/kg] | ED50 (Rattus norvegicus [1]) [mg/kg] | Dose (Rattus norvegicus [2]) | Dose (Rattus norvegicus [3]) [mg/kg] | Dose (Rattus norvegicus [4]) [mg/kg] | Dose (Rattus norvegicus [5]) [mg/kg] | Dose (Rattus norvegicus [6]) [mg/kg]
COc1cccc(C2=CC3CCC(C3)[C@@H]2N(C)C)c1 (some centres not stated) | 34.4 | 7.8 | 50 mg/kg | – | – | – | –
CCCN[C@@H]1C(c2ccccc2)=CC2CCC1C2 (some centres not stated) | – | > 30 | – | 25 | – | – | –
N[C@@H]1C(c2ccccc2)=CC2CCC1C2 (some centres not stated) | 8.3 | > 10 | – | – | 25 | 25 | –
C=CCN[C@@H]1C(c2ccccc2)=CC2CCC1C2 (some centres not stated) | 13.7 | 11 | – | – | – | – | 50
CC(C)N(C)[C@@H]1C(c2ccccc2)=CC2CCC1C2 (some centres not stated) | – | > 30 | – | – | – | 25 | –
CC(N)Cc1ccccc1 (configuration not stated) [AMPHETAMINE] | 1.6 | 2.1 | 12.5 mg/kg | 6.25 | – | – | –
CN[C@@H]1C(c2ccccc2)=CC2CCC1C2 (some centres not stated) | 4 | 13.4 | – | – | – | – | –
C=CCN(C)[C@@H]1C(c2ccccc2)=CC2CCC1C2 (some centres not stated) | – | > 30 | – | – | – | 25 | –
CN(C)CCN(C)[C@@H]1C(c2ccccc2)=CC2CCC1C2 (some centres not stated) | – | > 30 | – | – | – | 25 | –
CCN(CC)[C@@H]1C(c2ccccc2)=CC2CCC1C2 (some centres not stated) | 2.4 | > 30 | – | 25 | – | – | –
C1=C(c2ccccc2)[C@@H](N2CCCC2)C2CCC1C2 (some centres not stated) | 19 | 15.7 | 25 mg/kg and 50 mg/kg | – | – | – | –
COc1ccc2c3c1O[C@H]1[C@@H](O)C=C[C@H]4[C@@H](C2)N(C)CC[C@@]341 [CODEINE] | 10.3 | 5.7 | – | – | – | 50 | –
CCCN(C)[C@@H]1C(c2ccccc2)=CC2CCC1C2 (some centres not stated) | – | > 30 | – | – | – | 25 | –
COCCN[C@@H]1C(c2ccccc2)=CC2CCC1C2 (some centres not stated) | 27.7 | – | – | – | – | – | –
CN(C)[C@@H]1C(c2ccccc2)=CC2CCC1C2 (some centres not stated) | 3.9 | 2.9 | 50 mg/kg | – | – | – | –
CCN(C)[C@@H]1C(c2cccc(OC)c2)=CC2CCC1C2 (some centres not stated) | 30.6 | 10.4 | – | – | – | – | –
CN(C)CCN[C@@H]1C(c2ccccc2)=CC2CCC1C2 (some centres not stated) | 31 | 18.1 | – | – | – | 50 | –
C1=C(c2ccccc2)[C@@H](NCCc2ccccc2)C2CCC1C2 (some centres not stated) | – | > 30 | – | – | – | 50 | –
COCCN(C)[C@@H]1C(c2ccccc2)=CC2CCC1C2 (some centres not stated) | – | > 30 | – | – | – | 25 | –
CCN[C@@H]1C(c2ccccc2)=CC2CCC1C2 (some centres not stated) | 15.6 | 3.1 | 50 mg/kg | 25 | – | – | –
CN(CC1CC1)[C@@H]1C(c2ccccc2)=CC2CCC1C2 (some centres not stated) | – | > 30 | – | 50 | – | – | –
C1=C(c2ccccc2)[C@@H](NCC2CCCO2)C2CCC1C2 (some centres not stated) | > 30 | > 30 | – | – | – | 50 | –
CCN(C)[C@@H]1C(c2ccccc2)=CC2CCC1C2 (some centres not stated) | 11.8 | 1.4 | 25 mg/kg | – | – | – | –
CC(C)N[C@@H]1C(c2ccccc2)=CC2CCC1C2 (some centres not stated) | 15.4 | > 30 | – | – | – | – | –
C1=C(c2ccccc2)[C@@H](NCC2CC2)C2CCC1C2 (some centres not stated) | 4.1 | > 30 | – | – | – | 25 | –
CCN(C)[C@@H]1C(c2cccc(O)c2)=CC2CCC1C2 (some centres not stated) | – | > 30 | – | – | – | 25 | –
